From the array DNA melting data of Ke et al. (doi:10.1101/2024.01.08.574731)

What was measured:
[1] = folding enthalpy; higher = less favourable; fluorescence melt of hairpins on a sequencing array, two-state fit; conditions: sodium 0.088 M
Method in brief: (§1)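 Cy3 signals were normalised both to pre-quench Cy3 and to control constructs. They came from library hairpins carrying annealed Cy3 and quencher oligos on a sequenced MiSeq flow cell, imaged in 50 mM Na-HEPES pH 8.0, 25 mM NaCl, in 2.5 °C steps up to 60 °C. Bootstrapped two-state fits gave melting temperature and folding enthalpy, and four replicates were combined by inverse variance. Fitted temperatures were then raised by 9.35 °C to match UV melts.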

[2] = melting temperature; fluorescence melt of hairpins on a sequencing array, two-state fit, raised by 9.35 °C to match UV melts; conditions: sodium 0.088 M
Method in brief: as §1

Sequence	folding enthalpy [1]	Tm [2]
GCGACGCGAAAGCTTCGC ((((.((....)).))))	-45.6 kcal/mol	65.2 °C
GCTCCGCGAAAGCTCAGC (((..((....))..)))	-9.77 kcal/mol	27.2 °C
GTCAGGGGAAACCCTGGC (.(((((....))))).)	-27.7 kcal/mol	53.6 °C
GCTATCGAAAGATATAGC ((((((....)))..)))	-25.1 kcal/mol	36.1 °C
GACTAGGCGAAAGCCGTC (((..(((....))))))	-8.71 kcal/mol	50.4 °C
GACCTACGAAAGTACGTC (((.(((....))).)))	-24.6 kcal/mol	36.2 °C
GATATACCGAAAGGTATC (((..(((....))))))	-13.3 kcal/mol	32.8 °C
GTGATCGAAAGATGTCAC ((((((....)))..)))	-13.7 kcal/mol	29.9 °C
GCGGCTCACCGC ((((....))))	-26.9 kcal/mol	63 °C
GACCACGAAAGTGAGTC ((((((....))).)))	-30.5 kcal/mol	52.2 °C
CGCGGAATGATCCGCG ((((((....))))))	-39.7 kcal/mol	62.5 °C
GATTCCCCGAAAGGGATC (((..(((....))))))	-12.2 kcal/mol	29.2 °C
GCTGAGGGAAACTTCGGC ((.((.(....).)).))	-29 kcal/mol	33.8 °C
GATCAGTTCACTGATC ((((((....))))))	-44.8 kcal/mol	58.1 °C
GTTGACGAAAGTCCAAC ((((((....))).)))	-17.7 kcal/mol	40.9 °C
GATCTCTTTAGAGATC ((((((....))))))	-44.9 kcal/mol	61.8 °C
GAGGTTGGAAACAACCTC (((((((....)))))))	-43.3 kcal/mol	65.8 °C
GATCATAGAAATGATC ((((((....))))))	-29.4 kcal/mol	41.7 °C
GATCGCCCGCGCGATC ((((((....))))))	-30.6 kcal/mol	66.3 °C
GGTGAAGGAAACTTCGCC ((.((((....)))).))	-45.2 kcal/mol	52.6 °C
GCACTCGGAAACAAGTGC (((((.(....).)))))	-29.3 kcal/mol	46.3 °C
CGTACGGAAACGTCACG ((((((....))).)))	-22.6 kcal/mol	38.4 °C
GTGATCGAAAGATTGCAC ((((((....)))..)))	-14.5 kcal/mol	30.4 °C
GATTTAGGAAACTAGATC (((.(((....))).)))	-27.5 kcal/mol	28.3 °C

Sequence	folding enthalpy [1]	Tm [2]
GTGTTTGAAAAAACAC ((((((....))))))	-38.4 kcal/mol	52.9 °C
GGAGTTGGAAACAATTCC (((.(((....))).)))	-29.6 kcal/mol	43 °C
GATCCTGCGTAGGATC ((((((....))))))	-44.2 kcal/mol	51.4 °C
GACAACGAAAGTTGAGTC ((((((....)))..)))	-11.2 kcal/mol	34.8 °C
GGTCCCGGAAACGGGGTC (..((((....))))..)	-14.4 kcal/mol	42.8 °C
GAGCCCGAAAGGGTCTC ((((((....))).)))	-23.8 kcal/mol	59 °C
GCGTACGAAAGTACCCGC ((((((....)))..)))	-14.2 kcal/mol	40.2 °C
GATCGTTCTAACGATC ((((((....))))))	-39.7 kcal/mol	57.3 °C
GCTAAGCGAAAGCTCTGC ((..(((....)))..))	-15.8 kcal/mol	31.4 °C
GTTATGGGAAACTATAAC (((((.(....).)))))	-23.8 kcal/mol	34.6 °C
GATCCAATTTTGGATC ((((((....))))))	-40.2 kcal/mol	54 °C
GATCCATCTGTGGATC ((((((....))))))	-36.4 kcal/mol	54.3 °C
GTACGGGAAACCGTAC ((((((....))))))	-27.9 kcal/mol	63.2 °C
GCCTCGCGAAAGCGCTGC ((..(((....)))..))	-10.4 kcal/mol	38.5 °C
CGCTCCGGAAACGGCGCG (((.(((....))).)))	-39.5 kcal/mol	56.9 °C
GATCTGATTCCAGATC ((((((....))))))	-34 kcal/mol	48.5 °C
GATCGTCGAACGATC ((((((...))))))	-33.9 kcal/mol	53.1 °C
GCTTGGCGAAAGCCAGGC ((.((((....)))).))	-23.5 kcal/mol	66.4 °C
GGTATGGCGAAAGCCACC (((..(((....))))))	-8.56 kcal/mol	38.9 °C
GATCATGCCAATGATC ((((((....))))))	-45.4 kcal/mol	58.5 °C
GCCCAGCGAAAGCCGAGC ((.(.((....)).).))	-7.29 kcal/mol	40.6 °C
GGACAAGAAATTGTCC ((((((....))))))	-37.4 kcal/mol	55.3 °C
GACCACGAAAGTGCGTC ((((((....))).)))	-22.8 kcal/mol	53.7 °C
GTTGTGGGAAACCGCAAC ((((.((....)).))))	-43 kcal/mol	53.8 °C

Sequence	folding enthalpy [1]	Tm [2]
GCGAAACGTCGC ((((....))))	-19.5 kcal/mol	47.8 °C
GATCCGGGATCGGATC ((((((....))))))	-40.1 kcal/mol	61.9 °C
GCTCATGGAAACGTGAGC (((((.(....).)))))	-47.5 kcal/mol	53.4 °C
GATCTTATAGAAGATC ((((((....))))))	-30 kcal/mol	39.5 °C
GAGTACGAAAGTAGCTC ((((((....))).)))	-23.3 kcal/mol	37.5 °C
GCGTGGACACGC ((((....))))	-25.5 kcal/mol	62 °C
GGATCCGAAAGGACATCC ((((((....)))..)))	-17.6 kcal/mol	37.2 °C
GATCTCTTAGAGATC ((((((...))))))	-38.9 kcal/mol	53.1 °C
GTGGAAGGAAACTTCTGC (..((((....))))..)	-14.4 kcal/mol	34.1 °C
GGGGGTGGAAACATCCCC ((((.((....)).))))	-34.7 kcal/mol	56.8 °C
CGAGGCGGAAACGCTCG (((.(((....))))))	-20.5 kcal/mol	51 °C
GCTAAGGGAAACCTTGGC ((.((((....)))).))	-29.4 kcal/mol	47.6 °C
GAGGCACGAAAGTGCTC (((.(((....))))))	-9.34 kcal/mol	45.9 °C
GATCCCATTTGGGATC ((((((....))))))	-37 kcal/mol	66.1 °C
GCAGTGCGAAAGCCCTGC ((((.((....)).))))	-32.8 kcal/mol	61.8 °C
GTGGTCCGAAAGGACAC (((.(((....))))))	-12.8 kcal/mol	53.2 °C
GGCAGCGAAAGCTTGCC ((((((....))).)))	-27.1 kcal/mol	63.1 °C
GGTAAACGAAAGTTGACC (((.(((....))).)))	-36.3 kcal/mol	49.4 °C
GCTACACCGAAAGGTAGC (((..(((....))))))	-22.7 kcal/mol	47.1 °C
GGAAGAACGAAAGTTTCC (((..(((....))))))	-14.9 kcal/mol	33 °C
GAACACGAAAGTGTTTTC ((((((....)))..)))	-15.1 kcal/mol	49 °C
GATCTCGACGGAGATC ((((((....))))))	-48.4 kcal/mol	54.3 °C
GTTACACGAAAGTGAAC (((.(((....))))))	-15.8 kcal/mol	36.7 °C
GCGTAGCGAAAGCTTGGC ((..(((....)))..))	-7.38 kcal/mol	36.5 °C

Sequence	folding enthalpy [1]	Tm [2]
GTCCCCCGAAAGGGTGAC (((.(((....))).)))	-28.1 kcal/mol	52.5 °C
GCGGTGGGAAACCACCAC (.(((((....))))).)	-12.4 kcal/mol	48.1 °C
GAGGGTCCGAAAGGACTC (((..(((....))))))	-9.51 kcal/mol	41.3 °C
GTGACCGAAAGGTGCAC ((((((....))).)))	-19.9 kcal/mol	49.4 °C
GCGGTGCGAAAGCGCTGC ((.(.((....)).).))	-21.6 kcal/mol	66.9 °C
GATCTTCGACAAGATC ((((((....))))))	-26.7 kcal/mol	38.6 °C
GATCACTTCAGTGATC ((((((....))))))	-46.6 kcal/mol	63.9 °C
GCGGCAGCCCGC ((((....))))	-10.3 kcal/mol	59.1 °C
GATGACCGAAAGGTAATC (((.(((....))).)))	-23.4 kcal/mol	47.1 °C
GATCACAAAGTGATC ((((((...))))))	-38.2 kcal/mol	61 °C
AGGAGGAAACTCCT (((((....)))))	-18.3 kcal/mol	45 °C
GCAACCGAAAGGTATGC ((((((....))).)))	-26.4 kcal/mol	50.3 °C
GATGCGCCGAAAGGCATC (((..(((....))))))	-12.4 kcal/mol	31.4 °C
GTTTGCACGAAAGTGAAC (((..(((....))))))	-13.9 kcal/mol	31.2 °C
GGTGTGCGAAAGCAAACC (((.(((....))).)))	-35.5 kcal/mol	56 °C
GGTAACGAAAGTTCGACC ((((((....)))..)))	-16 kcal/mol	28 °C
CGAGTCGGAAACGAATCG (((.(((....))).)))	-39.9 kcal/mol	52.2 °C
GATCGGGGAAACCCAATC (((.(((....))).)))	-20.8 kcal/mol	32.8 °C
GACCGTGAAAACGGTC ((((((....))))))	-41.1 kcal/mol	68.1 °C
GTTCGCGAAAGCGTCAAC ((((((....)))..)))	-9.05 kcal/mol	28.1 °C
GTACTAGCGAAAGCTTAC (((..(((....))))))	-9.73 kcal/mol	28.2 °C
